# Source: PubChem BioAssay (several laboratories)
# Tb hexokinase: T. brucei hexokinase 1 inhibition. inhibition, % at 10 µM. AID 1430. actives 0.11% (n = 220,000). recombinant TbHK1, G6PDH-coupled NADH A340;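 active = inhibition of 50% or more in the single-dose primary screen; inactive = inhibition below 50%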
# S1P4 ag: activates the human S1P4 receptor; O95977; S1P4-expressing cell line, agonist reporter assay; activation, % at 4.98 µM; actives 0.35% (n = 220,000); in the data active = activation above about 11%
# Target sequence (O95977 whole entry, looked up): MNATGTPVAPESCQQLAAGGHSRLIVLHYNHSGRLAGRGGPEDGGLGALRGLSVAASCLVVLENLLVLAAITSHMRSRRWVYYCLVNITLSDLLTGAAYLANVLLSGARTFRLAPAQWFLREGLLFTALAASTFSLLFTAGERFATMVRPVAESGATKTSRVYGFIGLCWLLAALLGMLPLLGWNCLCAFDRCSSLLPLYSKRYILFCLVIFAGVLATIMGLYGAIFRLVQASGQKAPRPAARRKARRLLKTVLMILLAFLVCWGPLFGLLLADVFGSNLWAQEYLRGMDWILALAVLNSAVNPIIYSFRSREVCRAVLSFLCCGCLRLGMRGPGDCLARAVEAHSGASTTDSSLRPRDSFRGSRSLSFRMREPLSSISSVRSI
# S1P4 antag: human S1P4 receptor antagonism | O95977 | S1P4-expressing cells, antagonist mode, reporter read-out | inhibition, % at 4.98 µM | AID 1510 | actives 0.26% (n = 220,000); in the data active = inhibition above about 29%
# Dynein cargo inh: dynein cargo transport inhibition | 3617.4 mouse cells, GR-EGFP nuclear translocation imaging; test concentration mostly 20 µM; stimulated with dexamethasone, 1 µM; active compounds read low | AID 1381 | actives 0.47% (n = 220,000) | z-score, hits read low;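 active = plate z-score of nuclear minus cytoplasmic receptor signal below a set negative limit, without overly bright fluorescence or cell loss, cut at about -3.5 in these data, passing the limit was not always enough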;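 also: z-score of nuclear minus cytoplasmic ring GR-EGFP intensity difference per well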
#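 Schedule: 48 h induction, then 1 h compound, then 30 min agonist, 37 °C. Buffer or medium: tetracycline-free induction medium containing charcoal-stripped FBS. Reagent: 1.0 µM final dexamethasone stimulus. Evaluation: nuclear versus cytoplasmic GR-EGFP signal, averaged per well. Signal: high-content fluorescence imaging after fixation.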
# Calb biofilm kill: mixture kills Candida albicans biofilm cells. C. albicans biofilm persisters + clotrimazole, fluorescence viability; primary screen in compound mixtures of four per well. inhibition, % at 7.6 µM. actives 0.02% (n = 120,000). AID 1242;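 active = inhibition above 30.3% in the primary screen of four-compound pools, then above 30% when the compound was retested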;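 also: compounds exposed to preformed 24 h biofilms for 48 h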
#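 System: C. albicans CAF4-2 wild-type biofilms; Medium: RPMI/MOPS medium, pH 7.0; Reagent: Clotrimazole, 50 µg/mL; Times: biofilm formation 24 h, compound exposure 48 h, 37 °C; Detection: 2-h Alamar Blue fluorescence, 535/590 nm excitation/emission; Evaluation: percent inhibition of biofilm viability.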
# S1P3 antag: blocks the human S1P3 receptor. Q99500. CHO S1P3 NFAT-BLA reporter, FRET fluorescence, antagonist mode. inhibition, % at 4.98 µM. actives 0.27% (n = 170,000). AID 485;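 active = inhibition above the plate cutoff, the mean inhibition of test wells on that plate plus 3 SD, cut at about 28% in these data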;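 also: cells challenged with S1P at its EC80 of 0.8 µM; blue over green emission ratio from cleaved BLA substrate after 4 h stimulation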
# S1P4 agonist cf: human S1P4 agonism, confirmation; shares compounds with S1P4 ag; S1P4 agonist cell-based reporter assay; activation, % at 4.98 µM; actives 7% (n = 740); in the data active = activation above about 12%
# S1P1 agonist: activates human S1P1, counter-screen for S1P4 agonists; shares compounds with S1P4 ag; actives 4% (n = 740); activation, % at 4.98 µM; S1P1 agonist cell-based assay, activation; AID 1563; in the data active = activation above about 21%
# A number is an active result; 0 = inactive; - = not tested or not shown. A selection: hits, their analogues and other compounds. The true share with any hit is near 1.3%.
SMILES,Tb hexokinase,S1P4 ag,S1P4 antag,Dynein cargo inh,Calb biofilm kill,S1P3 antag,S1P4 agonist cf,S1P1 agonist
OCC(O)C1OC(Nc2ccc(Cl)cc2)C(O)C1O (stereo not given),0,71,0,0,0,0,0,0
Fc1ccc(/C=C\c2nccc3c2[nH]c2ccccc23)cc1,0,0,0,0,0,0,-,-
C(=C\c1nccc2c1[nH]c1ccccc12)/c1ccccc1,0,11,0,0,0,0,0,0
CSc1ncc(CN2CCc3c([nH]c4ccccc34)C2c2cccc(O)c2)cn1 (stereo not given),0,0,0,0,0,0,-,-
COc1ccc(/C=N/NC(=O)CC(=O)NC2CCCCC2)cc1,0,0,0,0,0,0,-,-
O=C(CCSc1nnc(-c2ccccc2)o1)N1CCOCC1,0,28,0,0,0,0,0,0
Cc1c(C(=O)O)c(C(=O)O)c2n1CCS2,0,0,0,0,0,0,-,-
Cc1ccc(N/N=C(\C#N)C(N)=S)c(C)c1,0,20,0,0,0,0,0,0
CCOC(=O)c1sc(NC(C)=O)nc1C,0,0,0,0,-,-,-,-
Cc1ccc(NC(=O)C(=O)NCC2CCCO2)cc1C (stereo not given),0,0,0,0,0,0,-,-
COc1ccc(CCCC(=O)Nc2ccc(F)cc2)cc1,0,0,0,0,0,0,-,-
CCN(CC)C(=S)NC(=O)Cc1ccccc1,0,0,0,0,0,0,-,-
Fc1ccc(NC(=S)N2CCN(c3ncccn3)CC2)cc1,0,0,0,0,0,0,-,-
COc1ccc(NC(=O)CSc2nc(N)c3cc4c(nc3n2)CCCC4)cc1,0,11,0,0,0,0,0,0
COC(=O)CCCNc1ncccc1[N+](=O)[O-],0,48,0,0,0,0,0,0
O=C(Cn1cnc2c(cnn2-c2ccccc2)c1=O)OCc1ccccc1,0,0,0,0,-,0,-,-
COC(=O)c1ccc(NC(=O)CCn2c(=O)oc3ccccc32)cc1,0,13,0,0,-,0,0,0
CN(C(=S)NC(=O)Cc1ccccc1)c1ccccc1,0,13,0,0,0,0,0,0
CCOC(=O)c1sc(Nc2nc(OC)cc(OC)n2)nc1C,0,64,0,0,0,0,0,0
O=C(CSc1nc2ccccc2c(=O)n1-c1ccc(F)c(Cl)c1)Nc1cccc(S(=O)(=O)N2CCOCC2)c1,0,30,0,0,0,0,0,0
c1ccc(-c2nccc(-c3ccc(-n4cnc5ccccc54)cc3)n2)cc1,0,83,0,0,-,-,0,0
N#Cc1cc(C(=O)Cc2ccccc2)c[nH]1,0,0,0,0,0,0,-,-
Cc1cc(C)nc(NC(=O)c2ccc([N+](=O)[O-])o2)n1,0,0,0,0,0,0,-,-
Cc1ccc(/C=C/C(=O)O)cc1S(=O)(=O)N(CCO)CCO,0,37,0,0,0,0,0,0
NC(=S)NNC(=O)c1cc(C(F)(F)F)cc(C(F)(F)F)c1,0,77,0,0,0,0,0,0
SMILES,Tb hexokinase,S1P4 ag,S1P4 antag,Dynein cargo inh,Calb biofilm kill,S1P3 antag,S1P4 agonist cf,S1P1 agonist
CCCCNC(=O)CC1S/C(=N/N=C/c2ccc(OC)cc2)NC1=O (stereo not given),0,12,0,0,0,0,0,0
O=C1C=C(O)c2cccc(O)c2C1=O,0,-,-,0,0,-,-,-
S=C(N/N=C/c1cccc2ccccc12)Nc1cccc(Cl)c1,0,0,0,0,0,0,-,-
CCCn1c(NC(=O)c2ccc(C)cc2)nc2ccccc21,0,0,0,0,-,0,-,-
Nc1ccccc1SCC1CSc2nc3ccccc3c(=O)n21 (stereo not given),0,14,0,0,0,0,0,0
CC(C)C[C@H](NC(=O)c1nc[nH]c1C(=O)NCc1ccccc1)C(=O)OCc1ccccc1,0,20,0,0,0,0,26,0
COc1ccc(/C=C/C(=O)Nc2nonc2NC(C)=O)cc1,0,38,0,0,0,0,0,0
CCC(C(=O)OCC(=O)Nc1c(Cl)cccc1Cl)c1ccccc1 (stereo not given),0,15,0,0,0,0,0,0
CCOC(=O)Cn1nc(C)c(NC(=O)COc2cccc(Cl)c2)c1C,0,12,0,0,0,0,0,0
OC1CCCN(Cc2c3ccccc3cc3ccccc23)C1 (stereo not given),0,15,0,0,-,-,0,0
CC(C)C(=O)Nc1ccc(C(=O)Nc2ccc(Br)cc2F)cc1,0,0,0,0,0,0,-,-
Cc1ccc(CCNC(=O)c2nnn(-c3cc(C)cc(C)c3)c2N)cc1,0,11,0,0,-,0,0,0
Cn1nc(C(F)(F)F)c(-c2ccc(F)cc2)c1NC(=O)c1cccnc1,0,0,0,0,0,0,-,-
CS(=O)(=O)N(CCc1ccccc1)CC(=O)N1CCCC1,0,21,0,0,0,0,0,0
COc1cccc2cc(C(C)=O)c(=O)oc12,0,0,0,0,-,0,-,-
COCCSc1nc(N)c(NC(=O)c2ccc(OC)cc2)c(=O)[nH]1,0,12,0,0,0,0,0,0
O=C(CN1CCN(CC(=O)Nc2ccccc2Cl)CC1)Nc1ccc2c(c1)OCCO2,0,0,0,0,-,0,-,-
CC1(C(=O)NCc2ccc(Cl)c(Cl)c2)Oc2cccnc2NC1=O (stereo not given),0,0,0,0,0,0,-,-
COC(=O)c1cc(NC(=O)c2ccc(OC)cc2)c(=O)oc1C,0,0,0,0,0,0,-,-
COc1ccc(-c2nnn(CC(=O)N(CCCN3CCOCC3)C(C(=O)NC3CCCC3)c3ccco3)n2)cc1 (stereo not given),0,14,0,0,0,0,0,0
COc1ccc(CNC(=O)C/C(C)=N/NC(=O)COc2ccc(C)cc2Br)cc1,0,0,0,0,0,0,-,-
COCc1cc(C)nc(N/N=C/c2ccc(-c3ccc(Cl)cc3[N+](=O)[O-])o2)c1C#N,0,0,0,0,0,0,-,-
COc1ccc(N=Cc2ccc(-c3ccccc3)o2)cc1,0,0,0,0,0,0,-,-
CCN1C(=O)CC(C(=O)OC)=C1C,0,0,0,0,0,0,-,-
CCN(CC)c1ccc(NC2CC(=O)N(CCc3ccc(OC)cc3)C2=O)cc1 (stereo not given),0,0,0,0,0,0,-,-
O=C(CN1CCOCC1)Nc1scc2c1c(=O)oc1ccccc12,0,23,0,0,0,0,0,0
COc1ccc2c(c1OC)C(=O)OC2Nc1ccccc1S(=O)(=O)C(F)F (stereo not given),0,17,0,0,-,0,0,0
O=CNn1cnc2c(oc3nc(-c4ccccc4)cc(-c4ccco4)c32)c1=O,0,0,0,0,0,0,-,-
